A selection: hits, their analogues and other compounds. The true share with any hit is near 0.99%.
GRK2 inh: inhibitors of human GRK2 displacing RNA aptamer | P25098 | bead flow cytometry, FAM-aptamer displacement from GRK2 | inhibition of aptamer binding, % at 10 µM | 330,000 tested, 0.59% active | AID 488847;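 active = inhibition of aptamer binding above 40%, roughly 3 SD of noise, on plates passing a quality check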;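 note: median bead fluorescence of bound FAM aptamer so fluorescent compounds give negative values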
Target sequence (P25098 whole entry, looked up): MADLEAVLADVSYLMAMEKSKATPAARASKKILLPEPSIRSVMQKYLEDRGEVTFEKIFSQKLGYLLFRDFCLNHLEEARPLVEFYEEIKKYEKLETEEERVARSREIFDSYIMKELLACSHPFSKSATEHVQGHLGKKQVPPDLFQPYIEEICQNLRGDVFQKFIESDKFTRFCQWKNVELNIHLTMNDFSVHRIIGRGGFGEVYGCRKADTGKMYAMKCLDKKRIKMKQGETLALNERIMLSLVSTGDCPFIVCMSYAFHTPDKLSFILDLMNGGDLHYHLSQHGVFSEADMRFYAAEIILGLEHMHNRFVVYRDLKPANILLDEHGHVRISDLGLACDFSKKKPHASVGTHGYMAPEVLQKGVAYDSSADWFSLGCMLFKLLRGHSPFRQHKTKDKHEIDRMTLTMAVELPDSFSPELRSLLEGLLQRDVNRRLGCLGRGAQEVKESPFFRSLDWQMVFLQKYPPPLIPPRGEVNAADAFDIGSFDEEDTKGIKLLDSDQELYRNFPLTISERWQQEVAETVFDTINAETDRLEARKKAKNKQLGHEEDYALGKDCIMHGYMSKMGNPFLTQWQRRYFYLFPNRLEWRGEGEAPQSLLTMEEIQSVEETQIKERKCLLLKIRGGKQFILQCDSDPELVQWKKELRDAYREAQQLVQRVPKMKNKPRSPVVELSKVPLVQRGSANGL
Insulin prom up: MIN6 insulin promoter up-regulation; MIN6 insulin promoter-GFP reporter, high-content imaging; stronger effect = higher value; z-score at 5 µM; 190,000 tested, 0.3% active;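 active = z-score above 3 at 5 µM with at least 500 cells counted in the well; inconclusive = wells under 500 cells, flagged as cytotoxic or low count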
ABCB1 inh: human ABCB1 inhibition, ABCG2 as counter-screen. P08183. CCRF-Adr cells, JC-1 efflux, flow cytometry. inhibition, % at 6.6 µM. 190,000 tested, 0.067% active. AID 1326; in the data active = inhibition above about 40%;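 note: higher value means more JC-1 retained so stronger ABCB1 efflux block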
Tn6 DDE FP: DD(E)-Tn6 binding inhibition, primary FP screen. 370,000 tested, 0.21% active. Fibrin DD(E) TRITC-Tn6 fluorescence polarization displacement. inhibition, % at 8.3 µM. AID 720509;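 active = inhibition above a per-campaign cutoff: mean of compounds within control limits plus 3 SD, cut at about 15% in these data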
DDE Tn7 FP inh: disrupts Tn7 cyclic peptide binding to fibrin D-Dimer-E complex | AID 720508 | P02675 | 370,000 tested, 0.13% active | inhibition, % at 8.3 µM | FP displacement of FITC-Tn7 peptide from fibrin DD(E); 0% = median of compound wells per plate;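 active = inhibition above the mean of compounds falling within the control limits plus 3 SD of them, cut at about 14% in these data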
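Assay system: human fibrin DD(E) protein / Input: 2 µM fibrin DD(E) / Benchmarks: high control of 10 µM Aha-Tn7 peptide / Measured by: fluorescence polarization of the labelled Tn7 tracer / Medium: Tris buffer with calcium and detergent, pH 7.8 / Timing: 10 min compound pre-incubation, 3 h probe incubation at room temperature / Repeats: one replicate per compound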
ABCG2 inh: blocks JC-1 efflux by human ABCG2 transporter; Q9UNQ0; IgMXP3 cells, flow cytometry; inhibition, % at 6.6 µM; 190,000 tested, 0.1% active;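 active = inhibition above 80%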
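test system = two drug-resistant human cell lines, ABCG2 and ABCB1 | amount = 3 million cells/mL final, two lines in 1:1 ratio | reagent = JC-1 transporter substrate | doses = one concentration, 6.6 µM final | incubation = 10 min at 25 °C | signal = flow cytometric JC-1 green MFI at 530 nm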
ABCB1 confirm: confirmation of human ABCB1 transporter inhibitors, ABCG2 counter-screen. shares compounds with ABCG2 inh. CCRF-Adr cells, JC-1 efflux, flow cytometry. inhibition, % at 6.6 µM. 270 tested, 7% active;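 active = inhibition of pump activity above 50%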
ABCG2 single pt: inhibits human ABCG2 efflux, confirmed at single point; shares compounds with ABCG2 inh; IgMXP3 cells, JC-1 efflux, flow cytometry; inhibition, % at 6.6 µM; 270 tested, 6% active; AID 1453;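 active = inhibition above 50%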
IgMXP3 autofluor: counter-screen for ABCG2 inhibitors: compound fluorescence in IgMXP3 cells | AID 1480 | compound autofluorescence 488/530 nm, flow; stronger effect = higher value | fluorescence at 6.6 µM | 270 tested, 30% active | shares compounds with ABCG2 inh;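 active = fluorescence in ABCG2-expressing cells above the plate's control-well mean plus 3 SD, cut at about 15 in these data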
CCRF autofluor: CCRF-Adr autofluorescence flag for ABCB1 confirmation; shares compounds with ABCG2 inh; fluorescence at 6.6 µM; 270 tested, 30% active; CCRF-Adr cells, compound autofluorescence 488/530 nm, flow cytometry; stronger effect = higher value;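 active = fluorescence beyond the plate control mean plus 3 SD, with a fluorescence-to-maximum score over 2, cut at about 25 in these data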
GRK2 CP1: confirmation of human GRK2 inhibitors displacing RNA aptamer. shares compounds with GRK2 inh. bead-bound GRK2, FAM-aptamer displacement, flow cytometry. aptamer displacement, % at 10 µM. 2,000 tested, 4% active. AID 504451;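 active = aptamer displacement above 40%, near three times the noise of non-fluorescent compounds, on plates passing quality checks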;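 note: negative values mostly reflect intrinsic compound fluorescence rather than true enhancement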
Aptamer quench: quenches fluorescent RNA aptamer, GRK2 hit artifact | shares compounds with GRK2 inh | Fluorescent RNA aptamer beads, quenching, flow cytometry; stronger effect = higher value | fluorescence change (kMESF span), kMESF (no concentration beside the values) | 110 tested, under 10 active;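 active = compounds whose bead fluorescence drops by more than 37 kMESF across the dose range, marking them as dye quenchers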
FAM quench CP1: quenches fluorescent RNA aptamer, GRK2 hit artifact; 2,000 tested, under 10 active; shares compounds with GRK2 inh; Carboxyfluorescein RNA aptamer on beads, flow cytometry quenching; stronger effect = lower value; fluorescence response (% of DMSO), % at 10 µM;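 active = compounds that quench the bead-bound fluorescent RNA probe, cutting fluorescence to under half of the solvent control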;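 note: counterscreen run without GRK2 so only probe quenching by compound is measured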
GRK2 CP2: human GRK2 inhibition confirmation, cherry pick 2. shares compounds with GRK2 inh. bead-bound GRK2, FAM-aptamer displacement, flow cytometry. inhibition of aptamer binding, % at 10 µM. 360 tested, under 10 active. AID 504782;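 active = inhibition of aptamer binding above 40%, about triple the noise seen with nonglowing compounds, on plates passing quality control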;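 note: negative values mostly come from compounds that fluoresce themselves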
FAM quench SP: quenches fluorescent RNA aptamer, GRK2 hit artifact; shares compounds with GRK2 inh; carboxyfluorescein RNA aptamer beads, flow cytometry quenching; stronger effect = lower value; fluorescence response vs DMSO, % at 10 µM; 360 tested, under 10 active; AID 588494;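 active = response vs DMSO under 50%, meaning signal dropped by over half, treated as fluorescence quencher; inconclusive = no clear call, values can overlap the other calls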;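 note: labelled aptamer on streptavidin beads without GRK2 as a quench counter-screen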
Each line names hits and unclear results; the compound was inactive in the other large screens (follow-up assays come after a bar, where shown).

COc1ccc(N2CCN(C(=O)C3CCC(Cn4c(=S)[nH]c5ccccc5c4=O)CC3)CC2)cc1 (centres undefined)	ABCB1 inh 41 | ABCB1 confirm inactive | ABCG2 single pt inactive | IgMXP3 autofluor inactive | CCRF autofluor inactive
O=c1oc2ccccc2cc1-c1nc2c(s1)CCCC2	none | ABCB1 confirm inactive | ABCG2 single pt inactive | IgMXP3 autofluor inactive | CCRF autofluor inactive
O=[N+]([O-])c1ccc(Nc2nc(Cl)nc(NCCO)n2)cc1	none | ABCB1 confirm inactive | ABCG2 single pt 55 | IgMXP3 autofluor inactive | CCRF autofluor inactive
CCN(CC(=O)NC1CCS(=O)(=O)C1)C(=O)c1ccc(OC)c([N+](=O)[O-])c1 (centres undefined)	none (no result: Insulin prom up, ABCB1 inh, ABCG2 inh)
CC1Sc2ccc(S(=O)(=O)CCC(=O)NCc3ccccc3)cc2NC1=O (centres undefined)	none (no result: Insulin prom up, ABCB1 inh, ABCG2 inh) | GRK2 CP2 inactive | FAM quench SP inactive
CC(=O)c1c(C)[nH]c(C(=O)OCC(=O)Nc2ccc(C)cc2[N+](=O)[O-])c1C	none
O=[N+]([O-])c1ccc(OCCN2CCCCCC2)cc1	ABCG2 inh 81 | ABCB1 confirm inactive | ABCG2 single pt inactive | IgMXP3 autofluor inactive | CCRF autofluor inactive
CCN1/C(=C/c2ccc3cccc(C)c3[n+]2CC)Sc2ccccc21	GRK2 inh 91, ABCG2 inh active (no result: Insulin prom up) | ABCB1 confirm inactive | ABCG2 single pt 69 | IgMXP3 autofluor 304 | CCRF autofluor 305 | GRK2 CP1 69 | Aptamer quench inactive | FAM quench CP1 inactive
O=C(Cc1cccs1)Nc1nnc(SCc2cccc3ccccc23)s1	none
COC(=O)C1=C(C)NC(C)=C(C(=O)OC)C1C(=O)OCC(=O)Nc1ccc(C(C)=O)cc1	GRK2 inh 75 | GRK2 CP1 inactive | FAM quench CP1 inactive
CCOC(=O)c1c(NC(=O)CSc2ncccn2)sc2c1CCN(Cc1ccccc1)C2	ABCB1 inh 48 (no result: GRK2 inh) | ABCB1 confirm 67 | ABCG2 single pt inactive | IgMXP3 autofluor 47 | CCRF autofluor 109
CC(=O)NC(C)C(=O)N1CCCC1C(=O)N1CCCC1C(=O)NC(C)C(=O)NC1C(=O)NC(CC(C)C)C(=O)NC2CCCCNC(=O)CCC(C(=O)NC(Cc3ccc(O)cc3)C(=O)O)NC(=O)C3CCC(=O)OCC(NC(=O)C4CCCN4C(=O)C(Cc4c[nH]c5ccccc45)NC2=O)C(=O)NC(CC(=O)OC1C)C(=O)NC(Cc1c[nH]c2ccccc12)C(=O)N3 (centres undefined)	none (no result: GRK2 inh, Insulin prom up, ABCB1 inh, ABCG2 inh)
O=C(NCCc1c[nH]c2ccccc12)OCc1cn(Cc2cccc(F)c2F)nn1	none (no result: GRK2 inh, Insulin prom up, ABCB1 inh, ABCG2 inh)
COc1ccc(Cc2nc3c4c(ncn3n2)Oc2ccc3ccccc3c2C4c2ccc(OC)c(OC)c2)cc1 (centres undefined)	none | ABCB1 confirm inactive | ABCG2 single pt inactive | IgMXP3 autofluor inactive | CCRF autofluor inactive
Cn1cc(C(=O)OCC2CCN(CCNS(C)(=O)=O)CC2)c2ccccc21	none (no result: Insulin prom up, ABCB1 inh, ABCG2 inh) | GRK2 CP1 inactive | FAM quench CP1 inactive
O=C(Nc1ccc(F)cc1)OCCN1C(=O)CCC12CCC(c1ccc(Cl)cc1)CC2 (centres undefined)	none (no result: GRK2 inh, Insulin prom up, ABCB1 inh, ABCG2 inh)
O=C1CC(=O)CC(c2ccco2)C1	none
CN(C)S(=O)(=O)c1ccc(N2CCCC2)c(C(=O)Nc2nc3c(ccc4ccccc43)s2)c1	none | GRK2 CP2 inactive | FAM quench SP inactive
Cc1ccc2nc(/C(C#N)=C\c3ccc([N+](=O)[O-])o3)[nH]c2c1	Insulin prom up inconclusive, ABCB1 inh 61 | ABCB1 confirm inactive | ABCG2 single pt inactive | IgMXP3 autofluor 42 | CCRF autofluor 47 | GRK2 CP1 inactive | FAM quench CP1 inactive
COc1cccc(/C=C(/C(=O)OCC(=O)NC2CCCC(C)C2C)c2ccccc2)c1 (centres undefined)	none | ABCB1 confirm inactive | ABCG2 single pt inactive | IgMXP3 autofluor inactive | CCRF autofluor inactive
COc1ccc(CN2C(=O)c3ccccc3C2=O)cc1C(=O)Nc1ccccc1N1CCOCC1	ABCB1 inh 43 | ABCB1 confirm 72 | ABCG2 single pt inactive | IgMXP3 autofluor inactive | CCRF autofluor inactive
CC(=O)N1c2ccc(S(=O)(=O)NCCC(=O)NCCc3ccc(C)cc3)cc2CC1C (centres undefined)	none (no result: Insulin prom up, ABCB1 inh, ABCG2 inh)
C=CCN1C(=O)c2ccc(C(=O)N(CCC)CC(=O)Nc3ccccc3C)cc2C1=O	GRK2 inh 99 (no result: Insulin prom up, ABCB1 inh, ABCG2 inh) | GRK2 CP1 inactive | FAM quench CP1 inactive
COc1ccc(/C(O)=C2/C(=O)C(=O)N(CCN(C)C)C2c2ccc(OC)c(OC)c2)c(C)c1 (centres undefined)	GRK2 inh 71 (no result: Insulin prom up) | GRK2 CP1 inactive | FAM quench CP1 inactive
COc1ccc(C2/C(=C(/O)c3cnn(-c4ccccc4)c3C)C(=O)C(=O)N2CCN(C)C)cc1OC (centres undefined)	none (no result: GRK2 inh, Insulin prom up, ABCB1 inh, ABCG2 inh)
COc1ccc(NC(=O)CCS(=O)(=O)c2ccc3c(c2)NC(=O)C(C)S3)cc1OC (centres undefined)	none (no result: Insulin prom up, ABCB1 inh, ABCG2 inh)
N#C/C(=C\c1ccc([N+](=O)[O-])o1)c1nc2ccccc2[nH]1	Insulin prom up inconclusive
CC(=O)c1c(C)[nH]c(C(=O)OCC(=O)Nc2cc(Cl)ccc2[N+](=O)[O-])c1C	none | ABCB1 confirm inactive | ABCG2 single pt inactive | IgMXP3 autofluor inactive | CCRF autofluor inactive
COc1ccc(OC)c(N2C(=O)[C@@H]3C(c4ccccc4Cl)=NO[C@@H]3C2=O)c1	GRK2 inh 70 | GRK2 CP1 98 | Aptamer quench inactive | FAM quench CP1 inactive
COc1ccc(NC(=O)c2cc(CN3C(=O)c4ccccc4C3=O)ccc2OC)cn1	none
O=C(NCc1ccccn1)c1cn(-c2ccccc2)nc1-c1ccc(Cl)cc1	ABCG2 inh 83 | ABCB1 confirm inactive | ABCG2 single pt inactive | IgMXP3 autofluor 22 | CCRF autofluor 149

High-throughput results (PubChem BioAssay)
